Laboratory results published in ChEMBL document CHEMBL1127564, “Studies on neurokinin antagonists. 4. Synthesis and structure-activity relationships of novel dipeptide substance P antagonists: N2-[(4R)-4-hydroxy-1-[(1-methyl-1H-indol-3-yl)carbonyl]-L-prolyl]-N- methyl-N-(phenylmethyl)-3-(2-naphthyl)-L-alaninamide and its related compounds” (J Med Chem, 1994).

Legend:
Cavia porcellus [1] = assay: In vivo inhibitory activity against airway edema induced by Substance P at a dose 10 mg/kg administered orally; type: functional; details: route oral
In short: (§1)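 Male Hartley guinea pigs dosed orally with drug in DMSO solution, or with vehicle, 30 min before intravenous SP (1.3 μg/kg) given with Evans Blue (20 mg/kg) and heparin (200 IU/kg). Trachea and main bronchi removed 10 min after challenge; dye extracted and read at 620 nm. Percent inhibition of edema reported, two animals per experiment.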

Substance-P receptor = Substance-P receptor (Cavia porcellus, UniProt P30547); assay: In vitro binding affinity against substance P receptor using [3H]SP as radioligand in guinea pig lung membrane; type: cell membranes
In short: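 Guinea pig lung membranes incubated with 1 nM [3H]SP, with or without test compound, 0.5 h at 4 °C in 50 mM Tris-HCl pH 7.5, 5 mM MnCl2, 0.02% BSA, chymostatin, leupeptin, bacitracin. Filtered on glass-fibre filters, radioactivity counted by scintillation. Specific binding defined as that displaced by 5 μM unlabeled SP. IC50 estimated from the displacement curve. Duplicate assays, usually a single experiment.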

Cavia porcellus [2] = assay: In vivo inhibitory activity against airway edema induced by Substance P at a dose 100 mg/kg administered orally; type: functional; details: route oral; in short: as §1

Chain of Substance-P receptor (P30547 whole entry): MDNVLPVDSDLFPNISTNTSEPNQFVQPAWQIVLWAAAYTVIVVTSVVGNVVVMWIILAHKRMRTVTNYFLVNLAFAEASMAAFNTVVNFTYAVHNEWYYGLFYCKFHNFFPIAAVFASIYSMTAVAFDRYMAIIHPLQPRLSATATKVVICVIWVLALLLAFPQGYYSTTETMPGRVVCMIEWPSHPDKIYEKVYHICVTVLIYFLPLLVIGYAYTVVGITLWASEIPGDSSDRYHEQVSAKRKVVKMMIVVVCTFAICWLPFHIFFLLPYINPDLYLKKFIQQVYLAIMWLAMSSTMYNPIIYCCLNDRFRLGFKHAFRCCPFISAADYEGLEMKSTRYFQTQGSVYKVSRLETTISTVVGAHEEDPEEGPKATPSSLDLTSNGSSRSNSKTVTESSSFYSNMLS

| Structure (SMILES) | inhibition in vivo at 10 mg/kg (Cavia porcellus [1]) | IC50 (Substance-P receptor; read-out: IC50) | inhibition in vivo at 100 mg/kg (Cavia porcellus [2]) | IC50 (Substance-P receptor) |
| --- | --- | --- | --- | --- |
| CC(C)n1cc(C(=O)N2C[C@H](O)CC2C(=O)N[C@H](Cc2ccccc2)C(=O)N(C)Cc2ccccc2)c2ccccc21 (stereo not given in full) | 48% | 15.9 nM |  |  |
| CN(Cc1ccccc1)C(=O)[C@@H](Cc1ccccc1)NC(=O)C1C[C@@H](O)CN1C(=O)c1cc2ccccc2s1 (stereo not given in full) | 37% | 19.9 nM |  |  |
| CN(Cc1ccccc1)C(=O)[C@@H](Cc1ccc([N+](=O)[O-])cc1)NC(=O)C1C[C@@H](O)CN1C(=O)c1cn(C)c2ccccc12 (stereo not given in full) | 19% | 7 nM | 39% |  |
| CN(Cc1ccccc1)C(=O)[C@@H](Cc1ccccc1)NC(=O)C1C[C@@H](O)CN1C(=O)c1cn(CC(=O)O)c2ccccc12 (stereo not given in full) |  | 49.7 nM |  |  |
| CN(Cc1ccccc1)C(=O)[C@@H](Cc1cn(C=O)c2ccccc12)NC(=O)C1C[C@@H](O)CN1C(=O)c1cn(C)c2ccccc12 (stereo not given in full) |  | 3.5 nM | 21% |  |
| CN(Cc1ccccc1)C(=O)[C@@H](Cc1csc2ccccc12)NC(=O)C1C[C@@H](O)CN1C(=O)c1cn(C)c2ccccc12 (stereo not given in full) | 34% | 10.3 nM | 99% |  |
| CN(Cc1ccccc1)C(=O)[C@@H](Cc1ccccc1F)NC(=O)C1C[C@@H](O)CN1C(=O)c1cn(C)c2ccccc12 (stereo not given in full) |  | 14 nM | 35% |  |
| CN(Cc1ccccc1)C(=O)[C@@H](Cc1ccccc1)NC(=O)C1CCN1C(=O)c1c[nH]c2ccccc12 (stereo not given in full) |  | 8 nM |  |  |
| CN(Cc1ccccc1)C(=O)[C@@H](Cc1ccccc1)NC(=O)C1C[C@@H](O)CN1C(=O)/C=C/c1ccccc1 (stereo not given in full) | 47% | 9 nM |  |  |
| CN(Cc1ccccc1)C(=O)[C@@H](Cc1ccc2cc(Cl)ccc2c1)NC(=O)C1C[C@@H](O)CN1C(=O)c1cn(C)c2ccccc12 (stereo not given in full) |  | 27.3 nM |  |  |
| CN(Cc1ccccc1)C(=O)[C@@H](Cc1ccccc1)NC(=O)C1C[C@@H](O)CN1C(=O)c1cn(C)c2ccccc12 (stereo not given in full) | 51% |  | 75% |  |
| CN(Cc1ccccc1)C(=O)[C@@H](Cc1ccccc1)NC(=O)[C@H]1CCCN1C(=O)c1c[nH]c2ccccc12 |  |  |  | Not Active |
| Cc1ccc2cc(C[C@@H](NC(=O)C3C[C@@H](O)CN3C(=O)c3cn(C)c4ccccc34)C(=O)N(C)Cc3ccccc3)ccc2c1 (stereo not given in full) |  |  | 28% | 23 nM |
| CN(Cc1ccccc1)C(=O)[C@@H](Cc1ccc2ccccc2c1)NC(=O)C1C[C@@H](O)CN1C(=O)c1cn(C)c2ccccc12 (stereo not given in full) | 86% | 1.7 nM | 94% |  |
| CN(Cc1ccccc1)C(=O)[C@@H](Cc1ccc2c(c1)CCCC2)NC(=O)C1C[C@@H](O)CN1C(=O)c1cn(C)c2ccccc12 (stereo not given in full) | 69% | 11.6 nM | 87% |  |
| COc1ccc(C[C@@H](NC(=O)C2C[C@@H](O)CN2C(=O)c2cn(C)c3ccccc23)C(=O)N(C)Cc2ccccc2)cc1 (stereo not given in full) | 29% | 7.6 nM | 91% |  |
| CN(Cc1ccccc1)C(=O)[C@@H](Cc1c[nH]c2ccccc12)NC(=O)C1C[C@@H](O)CN1C(=O)c1cn(C)c2ccccc12 (stereo not given in full) |  | 1.7 nM | 7% |  |
| CN(Cc1ccccc1)C(=O)[C@@H](Cc1ccc2c(c1)OCCO2)NC(=O)C1C[C@@H](O)CN1C(=O)c1cn(C)c2ccccc12 (stereo not given in full) |  | 1.1 nM | 1% |  |
| CN(Cc1ccccc1)C(=O)[C@@H](Cc1ccc(NS(C)(=O)=O)cc1)NC(=O)C1C[C@@H](O)CN1C(=O)c1cn(C)c2ccccc12 (stereo not given in full) |  | 25.3 nM | 0% |  |

| Structure (SMILES) | inhibition in vivo at 10 mg/kg (Cavia porcellus [1]) | IC50 (Substance-P receptor; read-out: IC50) | inhibition in vivo at 100 mg/kg (Cavia porcellus [2]) | IC50 (Substance-P receptor) |
| --- | --- | --- | --- | --- |
| CN(Cc1ccccc1)C(=O)[C@@H](Cc1ccc(F)cc1)NC(=O)C1C[C@@H](O)CN1C(=O)c1cn(C)c2ccccc12 (stereo not given in full) | 30% |  | 96% | 4.3 nM |
| CN(Cc1ccccc1)C(=O)[C@@H](Cc1cccc(F)c1)NC(=O)C1C[C@@H](O)CN1C(=O)c1cn(C)c2ccccc12 (stereo not given in full) |  |  | 85% | 9.2 nM |
| CN(Cc1ccccc1)C(=O)[C@@H](Cc1cccc(C(F)(F)F)c1)NC(=O)C1C[C@@H](O)CN1C(=O)c1cn(C)c2ccccc12 (stereo not given in full) |  |  | 66% | 3.5 nM |
| CN(Cc1ccccc1)C(=O)[C@@H](Cc1ccc(C(F)(F)F)cc1)NC(=O)C1C[C@@H](O)CN1C(=O)c1cn(C)c2ccccc12 (stereo not given in full) | 83% |  | 94% | 4.9 nM |
| CN(Cc1ccccc1)C(=O)[C@@H](Cc1ccc(O)cc1)NC(=O)C1C[C@@H](O)CN1C(=O)c1cn(C)c2ccccc12 (stereo not given in full) |  |  | 11% | 1.8 nM |
| CN(C)CCn1cc(C(=O)N2C[C@H](O)CC2C(=O)N[C@H](Cc2ccccc2)C(=O)N(C)Cc2ccccc2)c2ccccc21 (stereo not given in full) | 2% | 3.5 nM |  |  |
| CN(Cc1ccccc1)C(=O)[C@@H](Cc1ccccc1)NC(=O)C(CCCCN)NC(=O)c1c[nH]c2ccccc12 (stereo not given in full) |  | 14 nM |  |  |
| CN(Cc1ccccc1)C(=O)[C@@H](Cc1ccc(N)cc1)NC(=O)C1C[C@@H](O)CN1C(=O)c1cn(C)c2ccccc12 (stereo not given in full) |  | 5.4 nM | 0% |  |
| CN(Cc1ccccc1)C(=O)[C@@H](Cc1ccccc1)NC(=O)C1C[C@@H](O)CN1C(=O)CCc1ccccc1 (stereo not given in full) | 4% | 14 nM |  |  |
| CN(Cc1ccccc1)C(=O)[C@@H](Cc1ccccc1)NC(=O)C1CCC(O)CN1C(=O)c1c[nH]c2ccccc12 (stereo not given in full) |  | 289 nM |  |  |
| CN(Cc1ccccc1)C(=O)[C@@H](Cc1ccccc1)NC(=O)C(CC(=O)O)NC(=O)c1c[nH]c2ccccc12 (stereo not given in full) |  |  |  | Not Active |
| CN(Cc1ccccc1)C(=O)[C@@H](Cc1ccccc1)NC(=O)C(CC(N)=O)NC(=O)c1c[nH]c2ccccc12 (stereo not given in full) |  | 9 nM |  |  |
| CN(Cc1ccccc1)C(=O)[C@@H](Cc1ccccc1)NC(=O)C(CO)NC(=O)c1c[nH]c2ccccc12 (stereo not given in full) |  | 11 nM |  |  |
| CN(Cc1ccccc1)C(=O)[C@@H](Cc1ccccc1)NC(=O)C1C[C@@H](O)CN1C(=O)c1[nH]nc2ccccc12 (stereo not given in full) | 0% | 5 nM |  |  |
| CN(Cc1ccccc1)C(=O)[C@@H](Cc1ccccc1)NC(=O)C1C[C@@H](O)CN1C(=O)CCCc1ccccc1 (stereo not given in full) |  |  |  | 32 nM |
| CN(Cc1ccccc1)C(=O)[C@@H](Cc1ccccc1)NC(=O)C1C[C@@H](O)CN1C(=O)Cc1ccccc1 (stereo not given in full) |  | 139 nM |  |  |
| CN(Cc1ccccc1)C(=O)[C@@H](Cc1ccccc1)NC(=O)C1CCCN1C(=O)c1c[nH]c2ccccc12 (stereo not given in full) |  | 5.4 nM |  |  |
| CN(Cc1ccccc1)C(=O)C(Cc1ccccc1)NC(=O)C1C[C@H](O)CN1C(=O)c1c[nH]c2ccccc12 (single isomer, unassigned) |  | 4.6 nM |  |  |
| CN(Cc1ccccc1)C(=O)C(Cc1ccccc1)NC(=O)C1C[C@@H](O)CN1C(=O)c1c[nH]c2ccccc12 (single isomer, unassigned) |  | 7.4 nM | 8% |  |
